Laboratory results reported in ChEMBL document CHEMBL1800028, “Analogues of 4-[(7-Bromo-2-methyl-4-oxo-3H-quinazolin-6-yl)methylprop-2-ynylamino]-N-(3-pyridylmethyl)benzamide (CB-30865) as potent inhibitors of nicotinamide phosphoribosyltransferase (Nampt)” (J Med Chem, 2010).

Columns and labels:
[1] = target: T1, Nicotinamide phosphoribosyltransferase (Homo sapiens, UniProt P43490); assay: Inhibition of nicotinamide phosphoribosyltransferase-catalyzed conversion of nicotinamide to nicotinamide mononucleotide
How it was run: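 Coupled-enzyme format: Nampt turnover of nicotinamide to NMN monitored through a downstream coupled reaction; IC50 determined.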
Target sequence in this assay (P43490 whole entry): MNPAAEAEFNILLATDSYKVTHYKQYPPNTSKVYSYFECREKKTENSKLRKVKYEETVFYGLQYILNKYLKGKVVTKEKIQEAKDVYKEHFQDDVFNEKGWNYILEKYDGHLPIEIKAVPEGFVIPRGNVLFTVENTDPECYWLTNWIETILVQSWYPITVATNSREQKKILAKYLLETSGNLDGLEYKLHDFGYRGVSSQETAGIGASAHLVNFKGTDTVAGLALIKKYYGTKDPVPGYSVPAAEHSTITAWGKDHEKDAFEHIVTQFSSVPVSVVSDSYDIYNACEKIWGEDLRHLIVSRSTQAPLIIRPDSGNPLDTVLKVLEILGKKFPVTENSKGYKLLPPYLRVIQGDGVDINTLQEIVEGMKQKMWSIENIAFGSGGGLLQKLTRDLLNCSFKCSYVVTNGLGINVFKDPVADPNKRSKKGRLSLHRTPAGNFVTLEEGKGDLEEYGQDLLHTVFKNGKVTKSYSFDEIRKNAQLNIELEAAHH

[2] = target: T1, Nicotinamide phosphoribosyltransferase; assay: Inhibition of Nampt activity in H2O2-induced DNA damage in human MCF10A cells stably transfected with PIK3CA (H1047R) assessed as loss of PARP activity; assay type: cell-based; conditions: MCF-10A
Target sequence in this assay (P43490 whole entry, looked up): as the sequence (P43490 whole entry) above

HCT-116 [3] = assay: Cytotoxicity against human HCT116 cells after 72 hrs; assay type: functional
How it was run: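 HCT116 colon carcinoma cells treated with compound for 72 h; viability read out as cellular ATP levels.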

HCT-116 [4] = assay: Cytotoxicity against human HCT116 cells after 72 hrs in presence of 10 uM exogenous nicotinic acid; assay type: functional, cell-based; conditions: HCT-116, 72 h
How it was run: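 HCT116 colon carcinoma cells treated for 72 h with compound plus 10 μM exogenous nicotinic acid to test whether killing depends on Nampt; viability read out as cellular ATP levels.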

Row | Structure (SMILES) | IC50 [1] | inhibitory concentration [2] | Activity (HCT-116 [3]) | EC50 (HCT-116 [4])
1 | CCCCN(Cc1ccccc1Cl)c1ccc(C(=O)NCc2cccnc2)cc1 | > 10000 nM |  |  | 
2 | C#CCN(Cc1ccc2nc(C)n(C)c(=O)c2c1)c1ccc(C(=O)NCc2ccc(F)c(F)c2)cc1 | 30 nM | > 5 µM | >10 µM | 
3 | C#CCN(Cc1ccc2ncn(C)c(=O)c2c1)c1ccc(C(=O)NCc2cccnc2)cc1 | 12 nM | 0.025 µM | 0.3 µM | 
4 | Cn1cnc2cc(Cl)c(CN(CC3CC3)c3ccc(C(=O)NCc4cccnc4)cc3)cc2c1=O | 13 nM | 0.012 µM | 0.11 µM | 
5 | O=C(NCc1cccnc1)c1ccc(N(Cc2ccccc2Cl)CC2CC2)cc1 | 1.3 nM | 0.011 µM | 0.059 µM | 
6 | Cc1c(Sc2ccc(C(=O)NCc3cccnc3)cc2)[nH]c2nc(N)nc(N)c12 | 1200 nM |  |  | 
7 | CCN(Cc1ccccc1Cl)c1ccc(C(=O)NCc2cccnc2)cc1 | 330 nM | > 5 µM | >10 µM | 
8 | C/C=C/CN(Cc1ccccc1Cl)c1ccc(C(=O)NCc2cccnc2)cc1 | 1.5 nM | 0.0089 µM | 0.099 µM | 
9 | CC(C)=CCN(Cc1ccccc1Cl)c1ccc(C(=O)NCc2cccnc2)cc1 | 1.9 nM | 0.0032 µM | 0.016 µM | > 10000 nM
10 | C#CCN(Cc1cc2c(=O)n(C)c(C)nc2cc1Cl)c1ccc(C(=O)NCc2cccnc2)cc1 | 0.55 nM | 0.00045 µM | 0.0021 µM | 
11 | Cn1cnc2cc(Cl)c(NCc3ccc(C(=O)NCc4cccnc4)cc3)cc2c1=O | 3.8 nM | 0.0093 µM | 0.42 µM | 
12 | Nc1nc(N)c2c(CCc3ccc(C(=O)NCc4cccnc4)cc3)c[nH]c2n1 | 600 nM | > 5 µM | >10 µM | 
13 | C#CCN(Cc1ccc2nc(C)n(C)c(=O)c2c1)c1ccc(C(=O)NCc2ccccc2F)cc1 | 34 nM | > 5 µM | 9.7 µM | 
14 | Cc1noc(C)c1CN(Cc1ccc2nc(C)n(C)c(=O)c2c1)c1ccc(C(=O)NCc2cccnc2)cc1 | 210 nM | 0.012 µM | 5.3 µM | 
15 | C/C=C/CN(Cc1ccc2nc(C)n(C)c(=O)c2c1)c1ccc(C(=O)NCc2cccnc2)cc1 | 2.9 nM | 0.0016 µM | 0.0044 µM | 
16 | Cn1cnc2cc(Cl)c(C(=O)Nc3ccc(C(=O)NCc4cccnc4)cc3)cc2c1=O | 12 nM | 0.048 µM | 0.73 µM | 
17 | C#CCN(Cc1ccc2nc(C)n(C)c(=O)c2c1)c1ccc(C(=O)NCc2ccc(Cl)cc2)cc1 | 150 nM | > 5 µM | >10 µM | 
18 | CC(C)=CCN(Cc1cc2c(=O)n(C)c(C)nc2cc1Cl)c1ccc(C(=O)NCc2nc3ccccc3[nH]2)cc1 | 25 nM | > 5 µM | 6.4 µM | 
19 | C#CCN(Cc1coc2nc(N)nc(N)c12)c1ccc(C(=O)NCc2cccnc2)cc1 | > 10000 nM | > 5 µM | >10 µM | 
20 | C#CCCN(Cc1ccc2nc(C)n(C)c(=O)c2c1)c1ccc(C(=O)NCc2cccnc2)cc1 | 950 nM | 2.9 µM | 6.3 µM | 
21 | CC(C)=CC(=O)N(Cc1ccc2nc(C)n(C)c(=O)c2c1)c1ccc(C(=O)NCc2cccnc2)cc1 | > 10000 nM | 2.2 µM | >10 µM | 
22 | Cc1nc2ccc(CN(CC3CC3)c3ccc(C(=O)NCc4cccnc4)cc3)cc2c(=O)n1C | 2600 nM | 0.019 µM | 0.11 µM | 
23 | Cc1[nH]c2nc(N)[nH]c(=O)c2c1Sc1ccc(C(=O)NCc2cccnc2)cc1 | 2800 nM | > 5 µM |  | 
24 | C#CCN(Cc1ccccc1Cl)c1ccc(C(=O)NCc2cccnc2)cc1 | 4.2 nM | 0.15 µM | 2.4 µM | > 10000 nM

Row | Structure (SMILES) | IC50 [1] | inhibitory concentration [2] | Activity (HCT-116 [3]) | EC50 (HCT-116 [4])
25 | Cc1nc2c(c(=O)[nH]1)CN(C(=O)Nc1ccc(C(=O)NCc3cccnc3)cc1)CC2 | 29 nM | > 5 µM | >10 µM | 
26 | Cc1c(Sc2ccc(C(=O)NCCc3cccnc3)cc2)[nH]c2nc(N)nc(N)c12 | 90 nM |  | >10 µM | 
27 | CC(C)=CCN(Cc1cc2c(=O)n(C)nnc2cc1Cl)c1ccc(C(=O)NCc2cccnc2)cc1 |  | 0.0017 µM | 0.003 µM | 
28 | C#CCN(Cc1cc2c(=O)n(C)c(CN3CCN(CCCN)CC3)nc2cc1Cl)c1ccc(C(=O)NCc2cccnc2)cc1 | 0.3 nM | 0.0018 µM | 0.018 µM | 
29 | Cc1nc2ccc(CN(C(=O)C3CC3)c3ccc(C(=O)NCc4cccnc4)cc3)cc2c(=O)n1C | > 10000 nM | 2.6 µM | >10 µM | 
30 | C#CCN(Cc1ccc2nc(C)n(C)c(=O)c2c1)c1ccc(C(=O)NCc2cccc(F)c2)cc1 | 250 nM | > 5 µM | >10 µM | 
31 | C#CCN(Cc1ccc2nc(C)n(C)c(=O)c2c1)c1ccc(C(=O)NCc2ccc(F)c(F)c2F)cc1 | 98 nM | > 5 µM | >10 µM | 
32 | C#CCN(Cc1ccc2nc(C)n(C)c(=O)c2c1)c1ccc(C(=O)NCc2ccc3c(c2)OCO3)cc1 | 85 nM | > 5 µM | >10 µM | 
33 | CCCN(Cc1ccccc1Cl)c1ccc(C(=O)NCc2cccnc2)cc1 | 15 nM | 0.24 µM | 3.5 µM | 
34 | C#CCN(Cc1cc2c(=O)n(C)c(CO)nc2cc1Cl)c1ccc(C(=O)NCc2cccnc2)cc1 | 0.79 nM | 0.0001 µM | 0.0016 µM | 
35 | CC(C)=CC(=O)N(Cc1cc2c(=O)n(C)cnc2cc1Cl)c1ccc(C(=O)NCc2cccnc2)cc1 | 660 nM | 0.37 µM | 4.1 µM | 
36 | CC(C)CN(Cc1ccccc1Cl)c1ccc(C(=O)NCc2cccnc2)cc1 | 420 nM |  |  | 
37 | CC(C)=CCN(Cc1ccc2ncn(C)c(=O)c2c1)c1ccc(C(=O)NCc2cccnc2)cc1 | 1.2 nM | 0.0004 µM | 0.004 µM | 
38 | CC(C)=CCN(Cc1ccc2nc(C)n(C)c(=O)c2c1)c1ccc(C(=O)NCc2nc3ccccc3[nH]2)cc1 | 31 nM | 0.7 µM | 1.4 µM | 
39 | C#CCN(Cc1ccc2nc(C)n(C)c(=O)c2c1)c1ccc(C(=O)NCc2ccc(F)cc2F)cc1 | 49 nM | > 5 µM | >10 µM | 
40 | CC(C)=CCN(Cc1ccc2nc(C)n(C)c(=O)c2c1)c1ccc(C(=O)NCc2cccnc2)cc1 | 1.4 nM | 0.00023 µM | 0.0035 µM | 
41 | CN(Cc1ccccc1Cl)c1ccc(C(=O)NCc2cccnc2)cc1 | > 10000 nM |  |  | 
42 | O=C(NCc1cccnc1)c1ccc(N(Cc2ccccc2)Cc2ccccc2Cl)cc1 | 110 nM | 0.17 µM | 0.7 µM | 
43 | C#CCN(Cc1cc2c(=O)n(C)c(C)nc2cc1Cl)c1ccc(C(=O)NCc2nc3ccccc3[nH]2)cc1 | 40 nM | 3.2 µM | 5.7 µM | 
44 | Cc1nc2c(c(=O)[nH]1)CN(C(=O)c1ccc(C(=O)NCc3cccnc3)cc1)CC2 | 7200 nM | > 5 µM | >10 µM | 
45 | C#CCN(Cc1ccc2nc(C)n(C)c(=O)c2c1)c1ccc(C(=O)NCc2cccnc2)cc1 | 3.6 nM | 0.0095 µM | 0.034 µM | 
46 | C#CCN(Cc1ccc2nc(C)n(C)c(=O)c2c1)c1ccc(C(=O)NCc2nc3ccccc3[nH]2)cc1 | 130 nM | > 5 µM | 5.4 µM | 
47 | C#CCCN(Cc1cc2c(=O)n(C)cnc2cc1Cl)c1ccc(C(=O)NCc2cccnc2)cc1 | 12 nM | 0.03 µM | 0.15 µM | 
